Results: ChEMBL document CHEMBL5724801, “EUbOPEN Chemogenomics Library - Multiplex” (2024)
Several values for one entry are separate records, joined by “and”; a condition that tells them apart may be missing. Equal values may be shown once.

What was measured:
HEK-293T = assay: Multiplex assay against HEK293T; format: toxicity, cell-based; conditions: human
Procedure, shortened: (§1)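 Live cells carried four stains from seeding: Hoechst33342, BioTracker Green Microtubule Cytoskeleton Dye, MitoTracker Red and Annexin V Alexa Fluor 680. They were imaged on a CQ1 microscope at 37°C and 5% CO2 after compound addition. Using CellPathfinder machine-learning gating, cells were split into Hoechst high-intensity objects or normal cells, normal cells into healthy, pyknosed or fragmented nuclei, and pyknosed cells into mitotic or apoptotic; tubulin, mitochondrial-mass and membrane-permeability phenotypes are per cents of healthy-nucleus cells.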

U2OS = assay: Multiplex assay against U2OS; format: toxicity, cell-based; conditions: human; procedure, shortened: as §1
[1] = 24 h, 10 µM, compound concentration 10 uM
[2] = 48 h, 1 µM, compound concentration 1 uM
[3] = 48 h, 10 µM, compound concentration 10 uM
[4] = 12 h, 1 µM, compound concentration 1 uM
[5] = 12 h, 10 µM, compound concentration 10 uM
[6] = 24 h, 1 µM, compound concentration 1 uM

## Cc1noc(C)c1-c1cnc2c(-c3ccc(C(=O)O)cc3)cn([C@@H](C)c3ccccn3)c2c1 [PLX-51107]
HEK-293T; [1]
  Population Healthy Nuclei (%): 62.01% and 40.13%
  Population Hoechst High Intensity Objects (%): 0%
  Population Membrane Permeable-Phenotype (%): 0% and 0.81%
  Population Mitochondria Different-Phenotype (%): 8.3% and 4.84%
  Population Mitotic Cells (%): 89.33% and 86.51%
  Population Normal (%): 100%
  Population Pyknosed Nuclei (%): 36.76% and 40.78%
  Population Tubulin-Different-Phenotype (%): 0% and 5.65%
  Total Cell Count: 408 and 309
HEK-293T; [2]
  Population Fragmented Nuclei (%): 6.3% and 3.02%
  Population Healthy Nuclei (%): 84.08% and 65.66%
  Population Hoechst High Intensity Objects (%): 0.14% and 0%
  Population Membrane Permeable-Phenotype (%): 0.33% and 1.15%
  Population Mitochondria Different-Phenotype (%): 5.35% and 6.9%
  Population Mitotic Cells (%): 94.96% and 79.52%
  Population Normal (%): 99.86% and 100%
  Population Tubulin-Different-Phenotype (%): 0.33% and 2.87%
HEK-293T; [3]
  Population Healthy Nuclei (%): 78.62% and 47.53%
  Population Hoechst High Intensity Objects (%): 0%
  Population Membrane Permeable-Phenotype (%): 0.21% and 0.65%
  Population Mitochondria Different-Phenotype (%): 10.49% and 12.34%
  Population Mitotic Cells (%): 95.33% and 80.87%
  Population Normal (%): 100%
  Population Pyknosed Nuclei (%): 18.01% and 35.49%
  Population Tubulin-Different-Phenotype (%): 0.43% and 6.49%
  Total Cell Count: 594 and 324
U2OS; [4]
  Population Apoptotic (%): 28.33% and 48.15%
  Population Fragmented Nuclei (%): 2.1% and 1.04%
  Population Healthy Nuclei (%): 85.32% and 84.97%
  Population Hoechst High Intensity Objects (%): 0%
  Population Membrane Permeable-Phenotype (%): 0.25% and 4.88%
  Population Mitochondria Different-Phenotype (%): 0% and 5.49%
  Population Mitotic Cells (%): 71.67% and 51.85%
  Population Normal (%): 100%
  Population Pyknosed Nuclei (%): 12.58% and 13.99%
  Population Tubulin-Different-Phenotype (%): 0.74% and 3.05%
  Total Cell Count: 477 and 193
U2OS; [5]
  Population Apoptotic (%): 30.77% and 33.33%
  Population Fragmented Nuclei (%): 2.92% and 1.9%
  Population Healthy Nuclei (%): 82.47% and 82.91%
  Population Hoechst High Intensity Objects (%): 0%
  Population Membrane Permeable-Phenotype (%): 1.36% and 3.05%
  Population Mitochondria Different-Phenotype (%): 0.27% and 7.63%
  Population Mitotic Cells (%): 69.23% and 66.67%
  Population Normal (%): 100%
  Population Pyknosed Nuclei (%): 14.61% and 15.19%
  Population Tubulin-Different-Phenotype (%): 1.36% and 1.53%
  Total Cell Count: 445 and 158
U2OS; [6]
  Population Apoptotic (%): 32.76% and 59.26%
  Population Fragmented Nuclei (%): 3.22% and 5.11%
  Population Healthy Nuclei (%): 87.88% and 85.04%
  Population Hoechst High Intensity Objects (%): 0%
  Population Membrane Permeable-Phenotype (%): 0.52% and 4.29%
  Population Mitochondria Different-Phenotype (%): 0.35% and 3.86%
  Population Mitotic Cells (%): 67.24% and 40.74%
  Population Normal (%): 100%
  Population Pyknosed Nuclei (%): 8.9% and 9.85%
  Population Tubulin-Different-Phenotype (%): 0.52% and 2.15%
  Total Cell Count: 652 and 274
U2OS; [1]
  Population Apoptotic (%): 43.37% and 43.48%
  Population Fragmented Nuclei (%): 5.51% and 6.04%
  Population Healthy Nuclei (%): 79.23% and 81.32%
  Population Hoechst High Intensity Objects (%): 0%
  Population Membrane Permeable-Phenotype (%): 0.93% and 2.7%
  Population Mitochondria Different-Phenotype (%): 0% and 4.73%
  Population Mitotic Cells (%): 56.63% and 56.52%
  Population Normal (%): 100%
  Population Pyknosed Nuclei (%): 15.26% and 12.64%
  Population Tubulin-Different-Phenotype (%): 0.46% and 0.68%
  Total Cell Count: 544 and 182
U2OS; [2]
  Population Apoptotic (%): 51.49% and 72.73%
  Population Fragmented Nuclei (%): 10.29% and 4.03%
  Population Healthy Nuclei (%): 80.83% and 86.62%
  Population Hoechst High Intensity Objects (%): 0%
  Population Membrane Permeable-Phenotype (%): 0.44% and 2.21%
  Population Mitochondria Different-Phenotype (%): 0.11% and 1.47%
  Population Mitotic Cells (%): 48.51% and 27.27%
  Population Normal (%): 100%
  Population Pyknosed Nuclei (%): 8.88% and 9.34%
  Population Tubulin-Different-Phenotype (%): 0.44% and 1.47%
  Total Cell Count: 1137 and 471
U2OS; [3]
  Population Apoptotic (%): 58.54% and 60.87%
  Population Fragmented Nuclei (%): 17.75% and 9.91%
  Population Healthy Nuclei (%): 65.96% and 70.26%
  Population Hoechst High Intensity Objects (%): 0%
  Population Membrane Permeable-Phenotype (%): 0.6% and 1.84%
  Population Mitochondria Different-Phenotype (%): 0% and 2.45%
  Population Mitotic Cells (%): 41.46% and 39.13%
  Population Normal (%): 100%
  Population Pyknosed Nuclei (%): 16.29% and 19.83%
  Population Tubulin-Different-Phenotype (%): 1.2% and 0.61%
